Assay outcomes (PubChem BioAssay)
CHO-K1 Ca PAM: counter-screen for M1 PAMs: effect in parental CHO-K1 cells; ATP EC20, Fluo-8 calcium fluorescence; 0% at ATP EC20, 100% at ATP max; activation, % at 3 µM; 360,000 compounds, 0.02% hits;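 active = activation above the run cutoff, the mean activation of all test compounds plus 3 SD, cut at about 40% in these data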;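 note: peak over basal fluorescence ratio in a 140 s read after ATP addition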
CHO-K1 Ca ag: M1 agonist counterscreen hit in parental CHO-K1 cells. activation, % at 3 µM. 360,000 compounds, 0.48% hits. Fluo-8 calcium fluorescence; scaled to maximal ATP response, vehicle zero. AID 602248; in the data active = activation above about 15%;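 note: untransfected CHO-K1 host cells lacking M1 receptor as counterscreen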
CHO parental Ca: signal in parental CHO cells, OX1R antagonist counter-screen; AID 463079; inhibition, % at 5.6 µM; 330,000 compounds, 0.63% hits; parental CHO-K1, ATP-induced calcium, Fluo-8 fluorescence;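 active = inhibition above that plate's mean sample inhibition plus 3 SD, cut at about 26% in these data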
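Assay system: untransfected parental CHO cell line. Also added: ATP agonist challenge. Dosing: one dose, 5.6 µM nominal. Measured by: Fluo-8 fluorescence. Read-out: % inhibition. Benchmarks: ATP wells versus no-ATP DMSO wells. Repeats: no replicates.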
OX1R antag-1: antagonists of human orexin 1 receptor (OX1R); O43613; OX1R-expressing cells, FRET antagonist read-out; inhibition, % at 6.6 µM; 330,000 compounds, 1.8% hits; AID 485270; in the data active = inhibition mostly above about 38%, no sharp cut-off; inactive = mostly below about 40%
Target sequence (O43613 whole entry, looked up): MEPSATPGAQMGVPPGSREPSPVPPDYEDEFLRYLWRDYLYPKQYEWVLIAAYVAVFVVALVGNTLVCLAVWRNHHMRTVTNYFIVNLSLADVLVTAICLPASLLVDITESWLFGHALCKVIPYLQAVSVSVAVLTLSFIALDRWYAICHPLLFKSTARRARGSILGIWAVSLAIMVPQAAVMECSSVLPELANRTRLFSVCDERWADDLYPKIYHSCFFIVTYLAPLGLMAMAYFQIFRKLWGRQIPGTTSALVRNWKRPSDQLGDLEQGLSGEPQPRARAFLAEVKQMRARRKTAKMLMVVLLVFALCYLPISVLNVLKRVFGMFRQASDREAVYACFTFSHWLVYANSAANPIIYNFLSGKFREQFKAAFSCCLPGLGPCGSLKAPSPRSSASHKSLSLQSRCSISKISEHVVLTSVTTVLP
CHO-K1 Ca antag: counter-screen for M1 antagonists: effect in parental CHO-K1 cells. ATP-induced calcium, Fluo-8 fluorescence. inhibition, % at 3 µM. 360,000 compounds, 0.6% hits. AID 602250;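 active = inhibition above a per-plate cutoff, the plate's mean sample inhibition plus 3 SD, cut at about 24% in these data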
OX1R antag-2: blocks the human orexin 1 receptor. O43613. CHO/OX1R cells, Fluo-8 calcium fluorescence, orexin A. inhibition, % at 5 µM. 330,000 compounds, 0.43% hits;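 active = inhibition above its plate's threshold, mean inhibition of all tested compounds on the plate plus 3 SD, cut at about 37% in these data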
Each line names hits and unclear results; the compound was inactive in the other large screens. This is a sample that favours compounds with a hit; in the whole collection about 2.9% have one here.

CCOC(=O)c1sc(NC(=O)c2ccc(C)o2)nc1C	OX1R antag-1 54.3
O=C(NCCc1cn2ccccc2n1)c1cc(COc2ccc3ncccc3c2)on1	CHO-K1 Ca ag 19, CHO parental Ca 47, OX1R antag-1 65, CHO-K1 Ca antag 33, OX1R antag-2 47
CCc1sc(N2C(=O)C3C4CCC(C4=C(C)C)C3C2=O)nc1-c1ccccc1 (stereo not drawn)	OX1R antag-1 38
Cc1ccc2c(c1)c(C)c(C)n2CC(O)Cn1nnc2ccccc21 (stereo not drawn)	OX1R antag-1 63.3
N#Cc1ccc(C(=O)Nc2nnc(-c3cccs3)o2)cc1	none
CC(=O)c1c(C)[nH]c(C(=O)COc2cc(C)ccc2C(C)C)c1C	CHO parental Ca 74, OX1R antag-1 84, OX1R antag-2 62
O=C(Nc1cccc(S(=O)(=O)N2CCCCC2)c1)C1CCCN1S(=O)(=O)c1ccccc1F (stereo not drawn)	OX1R antag-1 28
Oc1ccc(-c2csc(Nc3ccc4c(c3)OCO4)n2)c(O)c1	none (no result: CHO parental Ca, OX1R antag-1, OX1R antag-2)
Cc1cc(NC(=O)CSc2nnc(-c3ccccc3)n2Cc2ccco2)no1	none
CCc1sc(NC(C)=O)nc1-c1ccccc1	none
Cc1ccc(-c2c(C(=O)N/N=C/c3cccc(Cl)c3)nnn2-c2nonc2N)cc1	none
COc1ccc(Cl)cc1C(=O)CSc1nnnn1C1CCCCC1	CHO parental Ca 52, OX1R antag-1 52
COCCn1c(SCC(=O)NNC(=O)c2ccccc2)nc2ccccc21	none
CC1Cc2ccccc2N1C(=O)c1ccc(N2CCCC2)c([N+](=O)[O-])c1 (stereo not drawn)	none
O=P(OC1CCCCC1)(OC1CCCCC1)C(O)c1c(Cl)cccc1Cl (stereo not drawn)	OX1R antag-1 45
COc1ccc(Br)cc1/C=N/NC(=O)c1ccc2nc[nH]c2c1	OX1R antag-1 41
CCc1ccc(S(=O)(=O)/N=C2\C=C(Nc3ccc(O)cc3)C(=O)c3ccccc32)cc1	none
CCOC(=O)N1CCC(NC(=O)CS(=O)Cc2nc(-c3ccc(Cl)cc3)oc2C)CC1 (stereo not drawn)	none
Cc1c(NC(=O)COC(=O)c2ccc(S(=O)(=O)N3CCOCC3)cc2)c(=O)n(-c2ccccc2)n1C	none
CC(=O)c1cccc(Nc2ncnc3ccc(Br)cc23)c1	OX1R antag-1 73.5
O=[N+]([O-])c1ccc(O)c(C(C#Cc2ccccc2)N2CCOCC2)c1 (stereo not drawn)	none
COC(=O)c1c(C)oc2ccc(NS(=O)(=O)c3cccs3)cc12	OX1R antag-1 40
CCn1c(C)nc2cc(C(=O)OC(C(F)(F)C(F)F)C(F)(F)C(F)F)ccc21	CHO-K1 Ca antag 44.9, OX1R antag-2 65.8
O=C(Nc1cccc(-c2cn3ccccc3n2)c1)c1ccccc1	OX1R antag-1 52.9
CCOc1ccccc1N(CC(=O)NC1CCCCC1)C(=O)CCC(=O)Nc1nccs1	none
CC(C)C[C@H]1CNC(=S)N1C[C@H]1CCCN1C[C@H](Cc1ccc(O)cc1)N1C[C@H](Cc2ccc(O)cc2)N(CC2CCCCCC2)C1=S	none (no result: CHO parental Ca, OX1R antag-1, OX1R antag-2)
CN(c1ccc(C(=O)Nc2ccccn2)cc1)S(=O)(=O)c1ccccc1	none
COc1ccccc1NC(=O)c1cc2c(s1)-c1ccccc1S(=O)(=O)C2	none
CC(Nc1cccc(F)c1)C(=O)Nc1ccc(S(N)(=O)=O)cc1 (stereo not drawn)	none
O=C(N/N=C/c1ccc(Cl)c([N+](=O)[O-])c1)c1cnccn1	OX1R antag-1 56.8
Cc1cc(C)cc(OCC(=O)OCC(=O)NCc2cccs2)c1	CHO-K1 Ca antag 30.9
CC(C)CN1Cc2ccccc2Oc2cc(Br)ccc2S1(=O)=O	CHO-K1 Ca PAM 40.7
C[C@H](CO)N1C[C@H](C)[C@@H](CN(C)CC2CCCCC2)Oc2ccc(NC(=O)Cn3cnnn3)cc2C1=O	none
CN(Cc1ccccc1)C(=O)c1ccccc1C(=O)OCC(=O)N(Cc1ccccc1)C(C)(C)C	OX1R antag-1 31
CC(C)CCC(C(=O)NC(C)c1ccccc1)C(=O)NC(C)c1ccccc1 (stereo not drawn)	OX1R antag-1 42.8
COc1cccc2cc(C(=O)OCC(=O)N3CC(C)OC(C)C3)c(=O)oc12 (stereo not drawn)	OX1R antag-1 53
COc1ccc(C(O)c2nc(-c3ccc(N(C)C)cc3)cs2)cc1 (stereo not drawn)	CHO-K1 Ca ag 23.6 (no result: CHO parental Ca, OX1R antag-1, OX1R antag-2)
COc1ccc(CCNS(=O)(=O)c2ccc3c(c2)CCN3C(=O)CCC(=O)O)cc1OC	CHO-K1 Ca ag 19
CC(=O)c1ccc(OCC(=O)NC(=O)NC2CCCC2)cc1	none (no result: CHO parental Ca, OX1R antag-1, OX1R antag-2)
CN(c1ccccc1)S(=O)(=O)c1ccc(NC(=O)c2ccc(F)cc2)cc1	CHO-K1 Ca ag 19
Cc1cc(C)c(NC(=O)c2ccccc2CCc2ccccc2)c(C)c1	OX1R antag-1 41
O=C(N/N=C/c1cccnc1)c1ccc([N+](=O)[O-])cc1Cl	OX1R antag-1 34.9
O=C(Nc1cccc(F)c1)c1ccccc1	CHO-K1 Ca antag 36
COc1cc(SC)ccc1C(=O)OCC(=O)NCCC1=CCCCC1	none
O=C1CC(N2CCN(C/C=C/c3ccccc3)CC2)C(=O)N1CCc1ccccc1 (stereo not drawn)	CHO-K1 Ca ag 16
CN(CC(=O)Nc1ccc(Cl)c(C(F)(F)F)c1)C(=O)C1(c2ccccc2)CC1	none
COc1cccc(-c2nc(CS(=O)(=O)CC(=O)Nc3ccccc3Cl)c(C)o2)c1	OX1R antag-1 51.3
COc1cccc(-c2nnc(NC(=O)c3ccco3)s2)c1	OX1R antag-1 53
OC[C@@H]1CN(Cc2ccc(F)cc2)C[C@H](n2cnc3c(N4CCN(c5ccccc5)CC4)ncnc32)O1	none (no result: CHO parental Ca, OX1R antag-1, OX1R antag-2)
O=C(NC1CC1)C1CCN(S(=O)(=O)c2cc([N+](=O)[O-])ccc2Cl)CC1	none
Cc1cc(NC(=O)COC(=O)C2CCC(=O)N2)c([N+](=O)[O-])cc1C (stereo not drawn)	OX1R antag-1 61
Cc1cccc(C)c1NS(=O)(=O)c1ccc2c(c1)C(=O)c1ccccc1C2=O	none
O=C(/C=C/c1ccc(F)cc1)NC(=S)NNC(=O)[C@H]1C[C@@H]1c1ccccc1	CHO-K1 Ca ag 40
O=C(CN1CCC(n2nnc3cc(C(F)(F)F)ccc32)CC1)NNC(=O)c1ccco1	none
O=C(CCNS(=O)(=O)c1ccc2[nH]c(=O)oc2c1)Nc1ccccc1	none
COc1ccc(C(=O)Nc2cc(=O)[nH]c3ncnn23)cc1	none
CCOC(=O)C1CCCN(C(=O)c2ccccc2OC(F)(F)F)CC1 (stereo not drawn)	none (no result: CHO parental Ca, OX1R antag-1, OX1R antag-2)
Cc1ccc(C2(C)NC(=O)N(CC(=O)N3CCc4ccccc43)C2=O)cc1 (stereo not drawn)	CHO-K1 Ca ag 20
CN1CCN(C(CNC(=O)C(=O)NC2CCCCC2)c2ccc(F)cc2)CC1 (stereo not drawn)	none
COc1cc(/C=N/n2c(=S)[nH]nc(C)c2=O)cc([N+](=O)[O-])c1O	CHO-K1 Ca antag 25
N#CC(C#N)=C1C=C2C=C(N3CCCCC3)CCC2CC1 (stereo not drawn)	CHO parental Ca 101, OX1R antag-2 106 (no result: CHO-K1 Ca PAM, CHO-K1 Ca ag, CHO-K1 Ca antag)
